{"data": "Experimental data pooled from the literature", "matrix": "plasma", "note": "Protocols differ between the studies behind these lines."}
{"SMILES": "CN(C)C1(CNC(=O)c2ccc3c(c2)CCN3C(=O)c2ccccc2)CCOCC1", "system": "male CD-1 mouse", "setting": "intraperitoneal, 30 mg/kg", "measurement": "AUC(0-inf)", "value": "246 ng·h/mL"}
{"SMILES": "COc1cc(C(=O)c2nc(-c3cccc4[nH]ccc34)c[nH]2)cc(OC)c1OC", "system": "male CD-1 mouse", "setting": "intraperitoneal, 15 mg/kg", "measurement": "AUC(0-t)", "value": "1510 ng·h/mL"}
{"SMILES": "O=C1CCC(N2Cc3c(ccc4c3OCC43CCN(Cc4ccccc4)CC3)C2=O)C(=O)N1 (stereo not drawn)", "system": "male CD-1 mouse", "setting": "oral, 3 mg/kg", "measurement": "AUC(0-inf)", "value": "1340 ng·h/mL"}
{"SMILES": "C[C@@H](O)[C@@H]1NC(=O)CNC(=O)[C@H](Cc2c[nH]cn2)NC(=O)[C@H](Cc2c[nH]c3ccccc23)NC(=O)[C@H](CC(N)=O)NC(=O)CNC(=O)C[C@@H](C(=O)N[C@@H](Cc2c[nH]c3ccccc23)C(=O)N[C@@H](Cc2ccccc2)C(=O)N[C@@H](Cc2ccccc2)C(=O)N[C@@H](CC(N)=O)C(=O)N[C@@H](Cc2ccc(O)cc2)C(=O)N[C@@H](Cc2ccc(O)cc2)C(=O)N[C@@H](Cc2c[nH]c3ccccc23)C(=O)O)NC(=O)[C@@H]2CCCN2C(=O)[C@H](CO)NC1=O", "system": "mouse", "setting": "intravenous, 3 mg/kg", "measurement": "AUC(0-t)", "value": "35100 ng·h/mL"}
{"SMILES": "CCOC(=O)c1c(NC(=O)CNC(C)C)sc2c1CCCCC2", "system": "male mouse", "setting": "intraperitoneal, 100 mg/kg, single dose", "measurement": "AUC(0-t)", "value": "19300 ng·h/mL"}
{"SMILES": "CC(C)[C@]12O[C@H]1[C@@H]1O[C@]13[C@]1(O[C@H]1C[C@H]1C4=C(CC[C@@]13C)C(=O)OC4)[C@@H]2O", "system": "SCID mouse", "setting": "intravenous, 0.6 mg/kg", "measurement": "AUC(0-inf)", "value": "619 ng·h/mL"}
{"SMILES": "CC(C)=CCC[C@](C)(O[C@@H]1O[C@H](CO)[C@@H](O)[C@H](O)[C@H]1O)[C@H]1CC[C@]2(C)[C@@H]1[C@H](O)C[C@@H]1[C@@]3(C)CC[C@H](O)C(C)(C)[C@@H]3CC[C@]12C", "system": "mouse", "setting": "oral, 10 mg/kg", "measurement": "AUC(0-t)", "value": "655 ng·h/mL"}
{"SMILES": "N=C(N)NCCC[C@H](NC(=O)[C@H](Cc1ccccc1)NC(=O)[C@H](CCC(N)=O)NC(=O)OCc1ccccc1)C(=O)c1nccs1", "system": "female C57BL/6 mouse", "setting": "intravenous, 5 mg/kg", "measurement": "AUC(0-t)", "value": "1180 ng·h/mL"}
{"SMILES": "CC[C@H](C)[C@H](NC(=O)[C@H](Cc1ccccc1)NC(=O)[C@H](CCC(=O)O)NC(=O)[C@H](CCCCN)NC(=O)[C@H](C)NC(=O)[C@H](C)NC(=O)[C@H](CCC(N)=O)NC(=O)CNC(=O)[C@H](CCC(=O)O)NC(=O)[C@H](CC(C)C)NC(=O)[C@H](Cc1ccc(O)cc1)NC(=O)[C@H](CO)NC(=O)[C@H](CO)NC(=O)[C@@H](NC(=O)[C@H](CC(=O)O)NC(=O)[C@H](CO)NC(=O)[C@@H](NC(=O)[C@H](Cc1ccccc1)NC(=O)[C@@H](NC(=O)CNC(=O)[C@H](CCC(=O)O)NC(=O)[C@H](C)NC(=O)N(N)Cc1c[nH]cn1)[C@@H](C)O)[C@@H](C)O)C(C)C)C(=O)N[C@@H](C)C(=O)N[C@@H](Cc1c[nH]c2ccccc12)C(=O)N[C@@H](CC(C)C)C(=O)N[C@H](C(=O)N[C@@H](CCCNC(=N)N)C(=O)NCC(=O)N[C@@H](CCCNC(=N)N)C(=O)NCC(=O)O)C(C)C", "system": "male CD-1 mouse", "setting": "intravenous, 1 mg/kg, single dose", "measurement": "AUC(0-t)", "value": "2390 ng·h/mL"}
